Source: ChEMBL document CHEMBL4145652, “Chemoenzymatic Synthesis and Pharmacological Characterization of Functionalized Aspartate Analogues As Novel Excitatory Amino Acid Transporter Inhibitors” (J Med Chem, 2018)
The source made the active and inactive calls. The calls are words filed in the database; no cut-off is given here.

What was measured:
Format in all cases: cell-based
[1] = biological target: T1, Excitatory amino acid transporter 1 (Homo sapiens, UniProt P43003); test: Potency index, ratio of IC50 for DL-TBOA to IC50 for test compound for inhibition of human EAAT1 expressed in HEK293 cells assessed as reduction in [3H]-D-Asp uptake incubated for 4 mins by scintillation counting method
T1 sequence (P43003 whole entry): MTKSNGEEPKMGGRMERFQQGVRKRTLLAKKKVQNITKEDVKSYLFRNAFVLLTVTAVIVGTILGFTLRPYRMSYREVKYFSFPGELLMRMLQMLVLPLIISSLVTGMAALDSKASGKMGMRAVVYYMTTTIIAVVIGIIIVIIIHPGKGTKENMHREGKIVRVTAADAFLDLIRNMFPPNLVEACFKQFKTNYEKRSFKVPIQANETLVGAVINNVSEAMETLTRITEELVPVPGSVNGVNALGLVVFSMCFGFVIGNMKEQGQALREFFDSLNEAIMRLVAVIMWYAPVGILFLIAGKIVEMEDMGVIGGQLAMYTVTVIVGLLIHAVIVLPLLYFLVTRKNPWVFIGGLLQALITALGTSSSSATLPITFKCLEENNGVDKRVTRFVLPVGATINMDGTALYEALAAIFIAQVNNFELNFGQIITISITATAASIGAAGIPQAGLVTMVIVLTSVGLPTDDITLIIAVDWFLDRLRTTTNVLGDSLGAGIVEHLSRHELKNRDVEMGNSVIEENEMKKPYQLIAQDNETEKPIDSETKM
Summary of the method: (§1)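 Stable HEK293 lines expressing human transporter, plated on poly-D-lysine 16–24 h before assay. Washed cells were given HBSS/20 mM HEPES/1 mM CaCl2/1 mM MgCl2, pH 7.4, with 100 nM [3H]-D-Asp plus graded inhibitor for 4 min at 37 °C. Nonspecific uptake was taken with 3 mM L-Glu. IC50 came from a Hill fit; index = DL-TBOA IC50 ÷ test IC50. Three or four independent runs in duplicate.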

[2] = biological target: T2, Excitatory amino acid transporter 3 (Homo sapiens) (UniProt P43005); test: Potency index, ratio of IC50 for DL-TBOA to IC50 for test compound for inhibition of human EAAT3 expressed in HEK293 cells assessed as reduction in [3H]-D-Asp uptake incubated for 4 mins by scintillation counting method; summary of the method: as §1
T2 sequence (whole entry): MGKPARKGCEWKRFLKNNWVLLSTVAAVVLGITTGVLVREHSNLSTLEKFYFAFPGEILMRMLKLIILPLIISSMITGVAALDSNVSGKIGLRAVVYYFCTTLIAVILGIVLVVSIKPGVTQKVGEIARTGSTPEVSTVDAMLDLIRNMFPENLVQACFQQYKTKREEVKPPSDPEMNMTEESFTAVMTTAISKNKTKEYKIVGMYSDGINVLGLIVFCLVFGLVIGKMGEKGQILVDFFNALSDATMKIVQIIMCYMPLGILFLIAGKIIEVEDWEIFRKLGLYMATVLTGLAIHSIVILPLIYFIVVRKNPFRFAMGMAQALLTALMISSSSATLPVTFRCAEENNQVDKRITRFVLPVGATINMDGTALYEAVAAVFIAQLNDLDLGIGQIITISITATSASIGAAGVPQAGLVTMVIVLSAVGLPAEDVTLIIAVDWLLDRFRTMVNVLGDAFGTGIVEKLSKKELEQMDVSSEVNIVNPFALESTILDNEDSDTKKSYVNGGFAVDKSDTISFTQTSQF

[3] = biological target: T3, Excitatory amino acid transporter 2 (Homo sapiens, UniProt P43004); test: Potency index, ratio of IC50 for WAY-213613 to IC50 for test compound for inhibition of human EAAT2 expressed in HEK293 cells assessed as reduction in [3H]-D-Asp uptake incubated for 4 mins by scintillation counting method
T3 sequence (P43004 whole entry): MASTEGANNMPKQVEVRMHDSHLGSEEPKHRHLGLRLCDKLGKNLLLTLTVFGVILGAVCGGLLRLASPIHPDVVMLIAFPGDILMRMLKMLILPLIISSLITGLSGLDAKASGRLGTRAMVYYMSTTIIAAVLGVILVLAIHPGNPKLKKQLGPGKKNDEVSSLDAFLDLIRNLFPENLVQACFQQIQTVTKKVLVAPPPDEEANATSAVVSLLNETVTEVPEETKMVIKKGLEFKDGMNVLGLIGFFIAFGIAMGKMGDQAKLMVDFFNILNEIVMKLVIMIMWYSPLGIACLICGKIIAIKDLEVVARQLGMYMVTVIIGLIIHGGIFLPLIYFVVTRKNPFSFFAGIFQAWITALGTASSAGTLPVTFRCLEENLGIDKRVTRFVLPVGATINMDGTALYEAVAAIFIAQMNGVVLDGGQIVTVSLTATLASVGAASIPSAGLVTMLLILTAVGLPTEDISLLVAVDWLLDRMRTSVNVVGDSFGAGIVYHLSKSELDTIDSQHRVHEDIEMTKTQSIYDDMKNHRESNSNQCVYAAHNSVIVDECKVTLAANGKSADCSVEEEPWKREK

[4] = biological target: T4, Excitatory amino acid transporter 4 (Rattus norvegicus) (UniProt O35921); test: Potency index, ratio of IC50 for WAY-213613 to IC50 for test compound for inhibition of rat EAAT4 expressed in tsA201 cells assessed as reduction in [3H]-D-Asp uptake incubated for 4 mins by scintillation counting method
T4 sequence (whole entry): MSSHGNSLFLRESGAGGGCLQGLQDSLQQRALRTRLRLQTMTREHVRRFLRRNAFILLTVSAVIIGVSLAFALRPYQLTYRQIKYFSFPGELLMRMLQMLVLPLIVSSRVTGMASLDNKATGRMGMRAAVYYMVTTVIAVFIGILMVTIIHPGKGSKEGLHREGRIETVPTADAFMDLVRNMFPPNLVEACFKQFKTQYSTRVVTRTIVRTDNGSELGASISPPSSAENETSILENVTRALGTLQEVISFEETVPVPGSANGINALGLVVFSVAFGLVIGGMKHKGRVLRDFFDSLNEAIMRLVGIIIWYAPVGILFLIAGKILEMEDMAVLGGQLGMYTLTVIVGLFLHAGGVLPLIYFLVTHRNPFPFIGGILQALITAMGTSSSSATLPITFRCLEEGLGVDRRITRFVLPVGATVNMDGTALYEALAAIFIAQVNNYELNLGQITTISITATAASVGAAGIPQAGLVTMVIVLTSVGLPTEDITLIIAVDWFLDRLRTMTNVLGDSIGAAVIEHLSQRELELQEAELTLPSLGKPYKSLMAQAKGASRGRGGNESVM

[5] = biological target: T2, Excitatory amino acid transporter 3 (Homo sapiens); test: Potency index, ratio of IC50 for WAY-213613 to IC50 for test compound for inhibition of human EAAT3 expressed in HEK293 cells assessed as reduction in [3H]-D-Asp uptake incubated for 4 mins by scintillation counting method
[6] = biological target: T5, Excitatory amino acid transporter 4 (Rattus norvegicus, UniProt O35921); test: Inhibition of rat EAAT4 expressed in tsA201 cells assessed as reduction in [3H]-D-Asp uptake incubated for 4 mins by scintillation counting method; details: read-out: IC50
T5 sequence (O35921 whole entry): T4 sequence (whole entry)
Summary of the method: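 Rat EAAT4 stably expressed in tsA201 cells, induced with 1 μg/mL tetracycline during overnight plating. [3H]-D-Asp (100 nM) uptake with graded compound concentrations ran for 4 min at 37 °C in HEPES-buffered HBSS, pH 7.4. Uptake was linear at this time. Nonspecific uptake was defined by 3 mM L-Glu. Read-out by scintillation counting. IC50 came from a Hill-equation fit. Three or four independent assays in duplicate.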

[7] = biological target: T3, Excitatory amino acid transporter 2; test: Potency index, ratio of IC50 for DL-TBOA to IC50 for test compound for inhibition of human EAAT2 expressed in HEK293 cells assessed as reduction in [3H]-D-Asp uptake incubated for 4 mins by scintillation counting method; summary of the method: as §1
[8] = biological target: T1, Excitatory amino acid transporter 1; test: Potency index, ratio of IC50 for WAY-213613 to IC50 for test compound for inhibition of human EAAT1 expressed in HEK293 cells assessed as reduction in [3H]-D-Asp uptake incubated for 4 mins by scintillation counting method
[9] = biological target: T6, Excitatory amino acid transporter 3 (Homo sapiens, UniProt P43005); test: Inhibition of human EAAT3 expressed in HEK293 cells assessed as reduction in [3H]-D-Asp uptake incubated for 4 mins by scintillation counting method
T6 sequence (P43005 whole entry): T2 sequence (whole entry)
Summary of the method: (§2)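 HEK293 cells stably expressing human EAAT1, EAAT2 or EAAT3 were plated 16–24 h before the assay. Cells were washed and incubated with 100 nM [3H]-D-Asp plus graded compound concentrations in HBSS/20 mM HEPES/CaCl2/MgCl2, pH 7.4, for 4 min at 37 °C. Uptake was in the linear range at this time. Cells were washed ice-cold and counted by scintillation. IC50 came from a Hill-equation fit. Three or four independent assays in duplicate.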

[10] = biological target: T4, Excitatory amino acid transporter 4 (Rattus norvegicus); test: Potency index, ratio of IC50 for DL-TBOA to IC50 for test compound for inhibition of rat EAAT4 expressed in tsA201 cells assessed as reduction in [3H]-D-Asp uptake incubated for 4 mins by scintillation counting method
Summary of the method: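 Stable rat EAAT4 tsA201 line induced with 1 µg/mL tetracycline on plating, 16–24 h before assay. Uptake used 100 nM [3H]-D-Asp with graded inhibitor in HEPES-buffered HBSS, pH 7.4, for 4 min at 37 °C. 3 mM L-Glu defined nonspecific uptake. Scintillation counts were Hill-fitted for IC50; index = DL-TBOA IC50 ÷ test IC50. Three or four independent runs in duplicate.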

[11] = biological target: T3, Excitatory amino acid transporter 2; test: Inhibition of human EAAT2 expressed in HEK293 cells assessed as reduction in [3H]-D-Asp uptake incubated for 4 mins by scintillation counting method; details: read-out: IC50
Summary of the method: as §2, with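 “time. Nonspecific uptake was defined with 3 mM L-Glu.” for “time.”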

[12] = biological target: T1, Excitatory amino acid transporter 1; test: Inhibition of human EAAT1 expressed in HEK293 cells assessed as reduction in [3H]-D-Asp uptake incubated for 4 mins by scintillation counting method; summary of the method: as §2
[13] = biological target: T1, Excitatory amino acid transporter 1; test: Potency index, ratio of IC50 for NBI59159 to IC50 for test compound for inhibition of human EAAT1 expressed in HEK293 cells assessed as reduction in [3H]-D-Asp uptake incubated for 4 mins by scintillation counting method
[14] = biological target: T3, Excitatory amino acid transporter 2; test: Potency index, ratio of IC50 for NBI59159 to IC50 for test compound for inhibition of human EAAT2 expressed in HEK293 cells assessed as reduction in [3H]-D-Asp uptake incubated for 4 mins by scintillation counting method
[15] = biological target: T2, Excitatory amino acid transporter 3 (Homo sapiens); test: Potency index, ratio of IC50 for NBI59159 to IC50 for test compound for inhibition of human EAAT3 expressed in HEK293 cells assessed as reduction in [3H]-D-Asp uptake incubated for 4 mins by scintillation counting method
[16] = biological target: T2, Excitatory amino acid transporter 3 (Homo sapiens); test: Substrate activity at human EAAT3 expressed in HEK293 cells assessed as increase in fluorescence level at 300 uM incubated for 30 mins by fluorescence-based FLIPR membrane potential blue assay
Summary of the method: (§3)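 Human EAAT1-, EAAT2- or EAAT3-HEK293 cells were loaded with FMP dye (0.5 mg/mL) in Na+-containing HEPES buffer, pH 7.4, for 30 min at 37 °C. Test compound was then added alone to an assay concentration of 300 μM. Fluorescence (ex 525/em 565 nm) was recorded before addition and up to 90 s after. Three independent experiments in triplicate.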

[17] = biological target: T2, Excitatory amino acid transporter 3 (Homo sapiens); test: Inhibition of human EAAT3 expressed in HEK293 cells assessed as reduction in EC80 L-glutamate-induced response at 300 uM pre-incubated before L-glutamate addition by fluorescence-based FLIPR membrane potential blue assay
Summary of the method: (§4)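 Stably transfected HEK293 cells expressing human EAAT1, EAAT2 or EAAT3, plated the day before on poly-D-lysine-coated plates. Cells were loaded with FMP dye (0.5 mg/mL) in NaCl/KCl/HEPES/glucose buffer, pH 7.4, for 30 min at 37 °C, with test compound at 300 μM present. L-Glu at its EC80 for each transporter was then added. Emission at 565 nm (excitation 525 nm) was read up to 90 s. Three independent experiments in triplicate.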

[18] = biological target: T1, Excitatory amino acid transporter 1; test: Inhibition of human EAAT1 expressed in HEK293 cells assessed as reduction in EC80 L-glutamate-induced response at 300 uM pre-incubated before L-glutamate addition by fluorescence-based FLIPR membrane potential blue assay; summary of the method: as §4
[19] = biological target: T3, Excitatory amino acid transporter 2; test: Inhibition of human EAAT2 expressed in HEK293 cells assessed as reduction in EC80 L-glutamate-induced response at 300 uM pre-incubated before L-glutamate addition by fluorescence-based FLIPR membrane potential blue assay; summary of the method: as §4
[20] = biological target: T3, Excitatory amino acid transporter 2; test: Substrate activity at human EAAT2 expressed in HEK293 cells assessed as increase in fluorescence level at 300 uM incubated for 30 mins by fluorescence-based FLIPR membrane potential blue assay; summary of the method: as §3
[21] = biological target: T3, Excitatory amino acid transporter 2; test: Inhibition of human EAAT2 expressed in HEK293 cells assessed as reduction in EC80 L-glutamate-induced response at 300 uM co-applied with L-glutamate addition by fluorescence-based FLIPR membrane potential blue assay
[22] = biological target: T1, Excitatory amino acid transporter 1; test: Substrate activity at human EAAT1 expressed in HEK293 cells assessed as increase in fluorescence level at 300 uM incubated for 30 mins by fluorescence-based FLIPR membrane potential blue assay; summary of the method: as §3

SMILES | Ratio IC50 [1] | Ratio IC50 [2] | IC50 [6] [nM] | Ratio IC50 [7] | IC50 [9] [nM] | Ratio IC50 [10] | IC50 [11] [nM] | IC50 [12] [nM] | other results
N[C@H](C(=O)O)[C@H](OCc1ccccc1)C(=O)Nc1ccc(Oc2cc(F)c(F)cc2Br)cc1 | 190 | 40 | 140 | 53 | 94 | 16 | 36 | 11 | Ratio IC50 [3]: 2; Ratio IC50 [4]: 11; Ratio IC50 [5]: 20; Ratio IC50 [8]: 78
N[C@H](C(=O)O)[C@H](OCc1ccccc1)C(=O)Nc1ccc2c(c1)Cc1ccccc1-2 | 180 | 69 | 80 | 40 | 55 | 29 | 47 | 12 | Ratio IC50 [13]: 83; Ratio IC50 [14]: 30; Ratio IC50 [15]: 1.6
N[C@H](C(=O)O)[C@H](OCc1ccsc1)C(=O)O | – | – | 5000 | – | 860 | – | 920 | 1600 | Activity [16]: inactive; inhibition [17]: Active; inhibition [18]: Active; inhibition [19]: Active; Activity [20]: inactive; inhibition [21]: Active; Activity [22]: inactive
